Rows were chosen to be rich in hits. Some 1.4% of all compounds tested hit in one or more screens of this group.
HTR5A inv ctr – HTR5A inverse agonists in luminescence cell assay, primary screen, counter-screen for OPRM1-OPRD1 heterodimer inverse agonist project, full-deck HTS | inhibition, % at 9.3 µM | HTR5A cell line, inverse agonism | AID 504634, 2011 | 5-hydroxytryptamine receptor 5A (Homo sapiens), P47898 | hit rate 0.083% among 340,000; in the data active = inhibition mostly above about 23%, no sharp cut-off; inactive = mostly below about 18%;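 also: 0% = cells with DMSO and 100% = no-cell wells with DMSO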
HTR5A ag – HTR5A agonists in luminescence cell assay, primary screen, counter-screen for OPRM1-OPRD1 heterodimer agonist project, full-deck HTS. cell-based. AID 504692, 2011. hit rate 0.61% among 340,000. activation, % at 9.3 µM. 5-hydroxytryptamine receptor 5A (Homo sapiens), P47898; in the data active = activation mostly above about 9.5%, no sharp cut-off; inactive = mostly below about 7.6%;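 also: 0% = cells with vehicle only and 100% = reference agonist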
Arrestin-AP2 inh – inhibitors of beta-arrestin/AP2 binding, primary screen, biochemical, GPCR trafficking, flow cytometry; beta-arrestin 1 C-terminal peptide binding to AP2 beta2-adaptin appendage (human); FITC-arrestin peptide / GST-AP2 beads; AP2 beta2 appendage carries R879A mutation; inhibition, % at 10 µM; hit rate 0.31% among 340,000;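 active = inhibition above a set limit, near 3 SD of compounds lacking own fluorescence, cut at about 54% in these data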;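 also: plate controls were DMSO wells for no effect and 5 µM unlabelled arrestin peptide for full effect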
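System: GST-tagged AP2 beta2-adaptin appendage (R879A) on 4 µm glutathione beads / Reagent: FITC-arrestin peptide, 50 nM / Detection: HyperCyt-sampled flow cytometry, FL1 channel, ex 488/em 535 nm / Timing: 12 min plus 1 h, RT / Buffer or medium: PBS plus Tween 20 (0.05%) and BSA (0.1%)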
DAGLB inh – DAGLB lipase inhibitors, primary screen, biochemical, fluorescence, HTS; HEK293T DAGLB membrane lysate, EnzChek fluorogenic substrate; inhibition, % at 5.17 µM; hit rate 0.059% among 340,000; Diacylglycerol lipase-beta (Homo sapiens), Q8NCG7; in the data active = inhibition above about 34%;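 also: 0% = enzyme with vehicle and 100% = wells lacking enzyme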
Target sequence (Q8NCG7 whole entry, looked up): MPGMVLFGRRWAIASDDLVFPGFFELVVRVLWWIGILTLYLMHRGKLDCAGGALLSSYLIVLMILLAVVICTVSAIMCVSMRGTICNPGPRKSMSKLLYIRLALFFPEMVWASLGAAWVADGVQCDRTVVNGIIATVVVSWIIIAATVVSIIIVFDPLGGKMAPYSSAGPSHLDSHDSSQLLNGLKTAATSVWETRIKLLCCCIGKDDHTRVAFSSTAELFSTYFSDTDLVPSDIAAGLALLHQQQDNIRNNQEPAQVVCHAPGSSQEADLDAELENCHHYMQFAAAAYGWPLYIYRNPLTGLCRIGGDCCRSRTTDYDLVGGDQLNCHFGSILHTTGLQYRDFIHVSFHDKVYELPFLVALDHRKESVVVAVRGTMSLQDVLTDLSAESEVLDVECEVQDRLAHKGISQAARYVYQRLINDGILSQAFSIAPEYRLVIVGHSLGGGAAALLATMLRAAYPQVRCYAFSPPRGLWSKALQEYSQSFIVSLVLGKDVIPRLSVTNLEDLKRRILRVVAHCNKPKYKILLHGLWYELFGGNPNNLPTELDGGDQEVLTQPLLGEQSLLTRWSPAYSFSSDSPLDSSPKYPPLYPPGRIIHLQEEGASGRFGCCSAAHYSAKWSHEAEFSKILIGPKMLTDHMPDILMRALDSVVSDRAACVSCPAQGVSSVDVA
OPRM1-OPRD1 inv – inverse agonists of MOR-DOR heterodimerization, primary screen, cell-based, luminescence. Mu-type opioid receptor (Homo sapiens) + Delta-type opioid receptor (Homo sapiens), …. cell-based MOR-DOR heterodimer luminescence, inverse agonism. inhibition, % at 9.3 µM. hit rate 0.21% among 340,000; in the data active = inhibition above about 22%, passing the limit was not always enough;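 also: 0% = cells with DMSO and 100% = wells without cells with DMSO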
MOR-DOR ag – agonists of OPRM1-OPRD1 heterodimerization, primary screen, cell-based, luminescence. Mu-type opioid receptor (Homo sapiens) + Delta-type opioid receptor (Homo sapiens), …. activation, % at 9.3 µM. cells. hit rate 0.3% among 340,000. AID 504326, 2011;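 also: 0% = vehicle-treated cells and 100% = reference agonist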
OPRM1-D1 ag cf – agonists of MOR-DOR heterodimerization, confirmation, cell-based, luminescence. shares compounds with MOR-DOR ag. cells, luminescence complementation. activation, % at 9.3 µM. hit rate 45% among 830. AID 504904, 2011;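 also: 0% = vehicle-treated cells and 100% = reference agonist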
HTR5A ag ctr2 – HTR5A agonists in cells, counter-screen for OPRM1-OPRD1 heterodimer agonist project, cell-based, luminescence; shares compounds with MOR-DOR ag; HTR5A agonist counterscreen; activation, % at 9.3 µM; hit rate 8% among 830; in the data active = activation above about 17%;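 also: 0% = vehicle-treated cells and 100% = reference agonist response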
* hit, by the source's call; i = inactive; x = no result shown. Rule as the data show it, unless noted: active = activation above about 18%; inactive = the rest.

SMILES	HTR5A inv ctr	HTR5A ag	Arrestin-AP2 inh	DAGLB inh	OPRM1-OPRD1 inv	MOR-DOR ag	OPRM1-D1 ag cf	HTR5A ag ctr2
COc1ccc(OC)c(NC(=O)c2cccc(NC(=O)c3ccco3)c2)c1	x	x	x	1	x	x	x	x
CCOc1ccc(S(=O)(=O)Nc2cccc(C(=O)NCC(c3ccccc3)N(C)C)c2)cc1 (stereo unspecified)	2	-5	-1	3	-313	58*	52*	-3
Clc1ccc(C2[C@H]3CN(Cc4cccnc4)[C@H](c4ccccc4)C34CC2(c2cccnc2)C4)cn1 (stereo partly specified)	-13	-5	x	-1	-311	54*	9	8
COc1ccc(Br)c(C=O)c1OS(=O)(=O)c1ccc(C)cc1	x	x	x	0	x	x	x	x
NC1=NC2(CCN(Cc3ccccc3)CC2)n2c(nc3ccccc32)N1	-4	-1	-4	1	-245	50*	28*	1
CC(C)[C@H](NC(=O)c1c(F)cccc1F)C(=O)Nc1cccc(Br)c1	-32	8	-12	-1	-126	22*	12	0
C[C@@H]1CN([C@H](C)CO)S(=O)(=O)c2ccc(-c3ccc(C#N)cc3)cc2O[C@H]1CN(C)C(=O)Nc1cc(F)ccc1F	x	x	x	-2	x	x	x	x
O=C(Nc1ccc([N+](=O)[O-])cc1)Nc1cnccn1	8	2	-8	-1	13	-2	x	x
Cc1cccc(NC(=S)NCC(c2cccnc2)N(C)C)c1 (stereo unspecified)	5	-1	12	2	i	218*	210*	-3
O=C(Nc1cc(Cl)cc(Cl)c1)c1ccc(Cn2c(=O)[nH]c3ccsc3c2=O)cc1	-11	-3	-13	5	-134	25*	0	0
COc1cccc(C(=O)Nc2ccc3c(c2)C(=O)c2ccccc2C3=O)c1	-14	-1	10	2	-261	38*	53*	11
O=C(NC1CCCCC1)N(CCN1CCOCC1)Cc1cc2cc3c(cc2[nH]c1=O)OCCO3	8	-3	1	0	10	-2	x	x
OC(c1cc(C(F)(F)F)nc2c(Cl)cc(Cl)cc12)C1CCCCN1 (stereo unspecified)	-42	12*	-3	2	-139	31*	1	3
Cc1nn(C(C)C(=O)c2cccc(Cl)c2)c(C)c1[N+](=O)[O-] (stereo unspecified)	14	0	13	-1	7	-1	x	x
COCCN(C(=O)C1CC(=O)N(Cc2ccccc2)C1)c1nc(-c2ccc([N+](=O)[O-])cc2)cs1 (stereo unspecified)	15	-4	45	-6	i	127*	154*	1
Cc1ccc(C(=O)N/N=C\C=C\c2ccc(Br)cc2)cn1	-2	1	-3	0	-31	4	x	x
Cc1noc(C)c1CSc1nnc(-c2cccnc2)n1C1CCCCC1C (stereo unspecified)	-1	5	17	-1	13	-2	x	x
COc1ccccc1C(CNc1ncnc2sc(C)c(C)c12)N(C)C (stereo unspecified)	-4	2	-1	1	2	0	x	x
CC[n+]1c(/C=C/N(C)c2ccccc2)n(-c2ccccc2)c2ccc(-c3nc4ccccc4s3)cc21	-37	9.9*	-13	5	-104	22*	-2	-5
CCCCC1SC(N)=NC1=O (stereo unspecified)	6	-2	37	-2	1	0	x	x
